The test system of assay [1] is Haemonchus contortus. Briefly: anthelmintic activity as the percent reduction in faecal egg count in sheep infected with 5000 Haemonchus contortus L3 larvae at 0.01 mg/kg.
Assay [2] deals with Haemonchus contortus. Briefly: anthelmintic activity as the eggs per gram of faeces in sheep infected with 5000 Haemonchus contortus L3 larvae at 0.01 mg/kg.
For assay [3], the system named is Bos taurus. The assay can be described thus: anthelmintic activity as the eggs per gram of faeces in sheep infected with 5000 Haemonchus contortus L3 larvae at 0.1 mg/kg. The format is functional, Ovis aries, Feces. Put shortly: (§1)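 Merino or Schwarzkopf sheep (25–35 kg) infected with 5000 H. contortus L3, dosed after the pre-patency period, orally in gelatine capsules or intravenously. Faecal egg counts by Wetzel-modified McMaster method, per gram of fresh faeces, at regular intervals before and after treatment. Activity as eggs per gram and percent reduction versus pretreatment. Untreated controls sampled at matching times.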

Assay [4] concerns Bos taurus. The assay can be described thus: anthelmintic activity as the percent reduction in faecal egg count in sheep infected with 5000 Haemonchus contortus L3 larvae at 0.1 mg/kg. It is filed as functional, Ovis aries, Feces. Summed up:
as §1

We go through 3 compounds from ChEMBL document CHEMBL1138733, “Chimeric cyclodepsipeptides as mimetics for the anthelmintic PF1022A” (2004).

Each structure is given as a SMILES string.

`CC(C)C[C@H]1C(=O)O[C@H](Cc2ccccc2)C(=O)N(C)[C@@H](CC(C)C)C(=O)O[C@H](C)C(=O)N(C)[C@@H](CC(C)C)C(=O)N2CCC[C@@H]2C(=O)N2CCC[C@H]2C(=O)O[C@H](C)C(=O)N1C`: in the assay on Haemonchus contortus [1], the Reduction came to 98%. Moreover, the Activity with Haemonchus contortus [2] was 50 eggs/g.
`CC(C)C[C@H]1C(=O)O[C@H](Cc2ccccc2)C(=O)N(C)[C@@H](CC(C)C)C(=O)O[C@H](C)C(=O)N(C)[C@@H](CC(C)C)C(=O)O[C@H](Cc2ccccc2)C(=O)N(C)[C@@H](CC(C)C)C(=O)O[C@H](C)C(=O)N1C`: the results for the Activity in the assay on Bos taurus [3] and in the assay with Haemonchus contortus [2] were 0 eggs/g and 573 eggs/g, respectively. Moreover, the Reduction was determined as 43% in the assay with Haemonchus contortus [1] and 100% in the assay on Bos taurus [4].
Turning to `CC(C)C[C@H]1C(=O)N[C@H]2CCC3SC[C@@H](C(=O)O[C@H](C)C(=O)N(C)[C@@H](CC(C)C)C(=O)O[C@H](Cc4ccccc4)C(=O)N(C)[C@@H](CC(C)C)C(=O)O[C@H](C)C(=O)N1C)N3C2=O` (stereo partly drawn), the Reduction in the assay with Haemonchus contortus [1] came out at 95%. In the assay on Haemonchus contortus [2], the Activity is given as 83 eggs/g.
